Statin myotox sup: protects C2C12 myotubes from simvastatin toxicity; ATP luminescence, 48 h; scaled: DMSO 0, geranylgeraniol control 100; rescue of ATP level, % at 7.49 µM; hit rate 0.78% among 330,000; AID 602340;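 active = mean ATP rescue above about 67%, or every replicate alone reaching that limit, limit read from the data, passing the limit was not always enough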;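 also: myotubes were challenged with 10 µM simvastatin during compound exposure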
DENV2 CPE: DENV2-induced cell death inhibition | DENV2-infected cells, cytopathic effect rescue, plate reader | hit rate 1.7% among 350,000 | CPE inhibition, % at 9.99 µM | AID 651640; in the data active = CPE inhibition above about 20%, passing the limit was not always enough; tested in BHK-21 cells
E-selectin induc: E-selectin induction on HUVECs; P16581; HUVEC E-selectin immunofluorescence imaging; normalized: neutral wells 0, TNF-alpha wells 100; activation, % at 7.58 µM; hit rate 0.37% among 260,000;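 active = mean E-selectin-positive cell signal at least 10% of the positive control, reached in at least 60% of replicates, without over 20% cell loss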
Target sequence (P16581 whole entry, looked up): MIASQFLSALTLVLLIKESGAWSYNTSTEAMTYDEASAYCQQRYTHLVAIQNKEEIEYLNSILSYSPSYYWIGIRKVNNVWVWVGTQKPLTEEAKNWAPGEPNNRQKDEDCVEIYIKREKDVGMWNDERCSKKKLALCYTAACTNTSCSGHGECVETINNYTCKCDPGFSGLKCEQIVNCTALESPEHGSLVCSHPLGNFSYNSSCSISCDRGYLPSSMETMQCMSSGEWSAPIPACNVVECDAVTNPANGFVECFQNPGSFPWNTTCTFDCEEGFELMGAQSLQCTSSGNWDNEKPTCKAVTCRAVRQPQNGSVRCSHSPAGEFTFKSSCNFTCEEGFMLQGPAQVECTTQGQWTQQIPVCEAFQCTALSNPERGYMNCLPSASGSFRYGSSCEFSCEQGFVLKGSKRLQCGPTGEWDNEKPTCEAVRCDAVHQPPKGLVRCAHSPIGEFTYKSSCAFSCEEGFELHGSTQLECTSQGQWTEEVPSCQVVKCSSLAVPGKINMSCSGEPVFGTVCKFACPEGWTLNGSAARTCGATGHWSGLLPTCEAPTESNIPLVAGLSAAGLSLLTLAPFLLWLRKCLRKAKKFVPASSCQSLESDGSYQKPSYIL
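Test system: HUVEC; input: 3,000 HUVEC/well; measured by: immunofluorescence imaging; read-out: % PE-positive cells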
A number is an active result; ! = not confirmed by another sample. A selection: hits, their analogues and other compounds. The true share with any hit is near 2.2%.

Screening CC(OC(=O)c1cccc(O)c1)C(=O)N(C)Cc1ccccc1 (centres undefined) returned Statin myotox sup inactive, DENV2 CPE inactive and E-selectin induc inactive.
`CO[C@@H]1CN(C)C(=O)c2ccc(NS(=O)(=O)c3cn(C)cn3)cc2OC[C@@H](C)N(CCC(F)(F)F)C[C@H]1C` gave Statin myotox sup inactive, DENV2 CPE inactive and E-selectin induc inactive.
Cc1ccc(NCCCCO)cc1C was read as Statin myotox sup inactive, DENV2 CPE inactive and E-selectin induc 142.
For COc1ccc2c3c(n(C)c2c1)[C@H](CO)N(S(C)(=O)=O)CC31CCN(Cc2nccs2)CC1 the results were DENV2 CPE 24.2 and E-selectin induc inactive.
COCCNC(=O)CCSc1nc(-c2ccc(OC)cc2)cc(C(F)(F)F)n1 was read as Statin myotox sup 87.
For COc1cc(NC(=S)N2CCOCC2)c(OC)cc1Cl the results were DENV2 CPE inactive and E-selectin induc 26.
Cc1ccccc1S(=O)(=O)N1C[C@H](O)COC[C@@H]2O[C@H](CC(=O)N3CCC(Cc4ccccc4)CC3)CC[C@H]21 was read as Statin myotox sup inactive, DENV2 CPE inactive and E-selectin induc inactive.
For COc1ccc(C2CC(c3ccc(C)o3)=NN2C(C)=O)cc1 (centres undefined) the results were DENV2 CPE 34.
O=C(CN1C(=O)NC2(CCCC2)C1=O)N1CCN(C(=O)c2ccco2)CC1 was read as Statin myotox sup inactive.
For CS(=O)(=O)Nc1ccc2c(c1)[C@H]1C[C@H](CC(=O)O)O[C@@H](CO)[C@H]1O2 the results were DENV2 CPE 24.9 and E-selectin induc inactive.
Screening C[C@H](CO)N1C[C@H](C)[C@@H](CN(C)Cc2ccccc2F)Oc2cc(C#CCN(C)C)ccc2S1(=O)=O returned Statin myotox sup inactive, DENV2 CPE inactive and E-selectin induc inactive.
O=C(Nc1ccccc1F)NC1CCN(Cc2nnnn2Cc2ccc(F)cc2)CC1 was read as Statin myotox sup inactive.
COCC(=O)Nc1ccc2c(c1)OC[C@@H](C)N(Cc1ccccc1)C[C@@H](C)[C@@H](OC)CN(C)C2=O was read as Statin myotox sup inactive, DENV2 CPE inactive and E-selectin induc inactive.
CO[C@H]1CN(C)C(=O)c2ccc(NC(=O)CC(F)(F)F)cc2OC[C@@H](C)N(C(=O)C2CC2)C[C@@H]1C was read as DENV2 CPE inactive and E-selectin induc inactive.
C[C@H]1CN([C@@H](C)CO)S(=O)(=O)c2ccc(Br)cc2O[C@H]1CN(C)Cc1ccc(F)cc1 was read as Statin myotox sup inactive, DENV2 CPE 41! and E-selectin induc inactive.
COc1ccccc1Cn1c(=S)[nH]c2cc(C(=O)N3CCN(c4ccccc4OC)CC3)ccc2c1=O was read as Statin myotox sup inactive and DENV2 CPE inactive.
For CCc1c(C)sc(NC(=O)c2ccco2)c1C(=O)N1CCCCC1 the results were Statin myotox sup 116.2.
O=C(COc1ccccc1Cl)NCCc1ccc2c(c1)OCCO2 was read as DENV2 CPE inactive and E-selectin induc inactive.
`C[C@H](CO)N1C[C@H](C)[C@H](CN(C)S(=O)(=O)c2ccccc2)Oc2c(NS(=O)(=O)c3ccccc3)cccc2C1=O` gave Statin myotox sup inactive, DENV2 CPE inactive and E-selectin induc inactive.
O=C(Cc1cccc(NC(=O)C2CCCN(C(=O)C3CC3)C2)c1)Nc1ccc(C(=O)N2CCOCC2)cc1 (centres undefined) was read as Statin myotox sup inactive, DENV2 CPE inactive and E-selectin induc inactive.
Screening C[C@@H]1CCCCO[C@@H](CN(C)Cc2ccc3c(c2)OCO3)[C@@H](C)CN([C@@H](C)CO)C(=O)c2cc(NC(=O)Nc3ccc(F)cc3)ccc2O1 returned Statin myotox sup inactive, DENV2 CPE inactive and E-selectin induc inactive.
Cc1ccc(S(=O)(=O)N[C@H]2CC[C@@H](CC(=O)O)O[C@@H]2CO)cc1 was read as Statin myotox sup inactive, DENV2 CPE inactive and E-selectin induc inactive.
C[C@H](CO)N1C[C@H](C)[C@@H](CN(C)C(=O)NC2CCCCC2)OCCCC[C@H](C)Oc2ccc(NC(=O)Nc3ccc(C(F)(F)F)cc3)cc2C1=O was read as DENV2 CPE inconclusive and E-selectin induc inactive.
`Cc1ccc(Nc2cc(=O)[nH]c(=O)[nH]2)c(C)c1` gave Statin myotox sup 120.9.
`CN1C(=O)c2cc(NC(=O)c3ccccc3)ccc2OC[C@H]2O[C@H](CC(=O)NC3CCCC3)CC[C@H]21` gave Statin myotox sup inactive, DENV2 CPE inactive and E-selectin induc inactive.
COc1ccc(NC(=O)N(C)C[C@H]2Oc3ccc(NC(=O)Nc4ccc5c(c4)OCO5)cc3C(=O)N([C@@H](C)CO)C[C@H]2C)cc1 was read as Statin myotox sup inactive, DENV2 CPE inactive and E-selectin induc inactive.
O=C(Cc1cccnc1)N1CC2(C1)[C@H](c1ccccc1)[C@@H](CO)N2C(=O)C1CCCC1 was read as DENV2 CPE inactive and E-selectin induc inactive.
COc1ccc(S(=O)(=O)Nc2ccc3c(c2)C(=O)N([C@H](C)CO)C[C@H](C)[C@@H](CN(C)C(=O)Nc2c(C)noc2C)OCCCC[C@@H](C)O3)cc1 was read as Statin myotox sup inactive, DENV2 CPE 41 and E-selectin induc inactive.
